Reference: ChEMBL document CHEMBL2406979, “Antitumor activity of 2-hydroxycinnamaldehyde for human colon cancer cells through suppression of β-catenin signaling” (J Nat Prod, 2013)
Calls of active or inactive are those of the source. The rule behind the calls is not given here.

Tested on: HEK293
Assay: Inhibition of Wnt/beta-catenin (unknown origin) signaling pathway expressed in HEK293 cells assessed as inhibition of TCF4 transcriptional activity at 5 to 40 uM after 24 hrs by TOPflash reporter gene assay
Format: cell-based
Settings: Homo sapiens
Procedure, shortened: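 HEK293 cells seeded at 1.5 × 10^4 per well and cotransfected (Lipofectamine 2000) with TOPflash luciferase reporter 0.1 μg, Renilla 0.005 μg for normalization, pcDNA β-catenin 0.02 μg and TCF4 expression vector 0.004 μg to activate Wnt; 24 h later treated with compound or solvent for 24 h; dual luciferase read-out, Renilla-normalized, relative to vehicle; triplicate.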

## O=C/C=C/c1ccccc1
  inhibition: Active
